Source: PubChem
Most compounds without a hit are left out; they make up all but 1.2% or so of the library.
DTT redox prof – compounds producing H2O2 with reducing agent – biochemical, NIH compound library profiling, artefact control for MLSCN library redox annotation, primary screen; DTT-dependent redox cycling H2O2, phenol red/HRP absorbance; 100% = 100 µM peroxide control, 0% = buffer; activation, % at 10 µM; 0.03% of 200,000 active; AID 878, 2007;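 active = activation of at least 50% relative to the plate's high and low controls in the primary single-dose screen; inactive = activation below 50%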;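 note: compound incubated with DTT at 0.8 mM final as the reducing agent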
Efa HMGR inh – inhibitors of E. faecalis class II HMGR, primary screen, biochemical, Enterococcus faecalis; HMG-CoA reductase (Enterococcus faecalis, mvaE); purified E. faecalis HMGR, NADPH absorbance 340 nm kinetic; inhibition, % at 10 µM; 0.41% of 190,000 active; AID 1066, 2008;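 active = inhibition above a set limit, the median over all tested compounds plus 3 SD, cut at about 9.5% in these data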;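 note: enzyme runs in reverse so mevalonate oxidation gives rising NADPH absorbance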
PMI act hi M6P – human PMI activators, high substrate, primary screen, biochemical, fluorescence intensity, near-saturating mannose 6-phosphate; 0.34% of 190,000 active; activation factor at 20 µM; coupled PMI enzyme assay, resazurin fluorescence, 20 min; active compounds read high; 1 = untreated enzyme, 0 = substrate-free blank; Mannose-6-phosphate isomerase (Homo sapiens), P34949; AID 1216, 2008;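 active = activation factor of 2 or more at 20 µM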
Target sequence (P34949 whole entry, looked up): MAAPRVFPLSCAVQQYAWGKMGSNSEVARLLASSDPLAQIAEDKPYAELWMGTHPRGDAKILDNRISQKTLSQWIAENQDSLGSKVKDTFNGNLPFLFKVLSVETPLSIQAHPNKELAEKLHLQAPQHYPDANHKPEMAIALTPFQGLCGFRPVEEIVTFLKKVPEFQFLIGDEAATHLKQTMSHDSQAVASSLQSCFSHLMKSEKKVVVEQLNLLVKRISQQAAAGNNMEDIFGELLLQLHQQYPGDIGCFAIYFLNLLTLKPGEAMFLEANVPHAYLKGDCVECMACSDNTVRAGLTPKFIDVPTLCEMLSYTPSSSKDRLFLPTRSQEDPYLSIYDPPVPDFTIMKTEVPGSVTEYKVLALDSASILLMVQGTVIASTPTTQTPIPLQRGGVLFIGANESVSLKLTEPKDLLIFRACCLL
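Material: human phosphomannose isomerase with PGI, G6PDH, diaphorase coupling enzymes; amount: PMI at 15 ng/mL final; also added: Mannose-6-phosphate 1.0 mM (near-saturating) plus 0.22 mM NADP+; incubation: enzyme reaction with compound 20 min at room temperature; signal: resorufin fluorescence (Ex 544/Em 590 nm) from resazurin via diaphorase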
NCF1 inh – p47phox/p22phox peptide binding inhibitors, primary screen, biochemical, uHTS, NADPH oxidase regulatory subunit. inhibition, % at 24.7 µM. AID 1274, 2008. 0.53% of 220,000 active. fluorescence polarization, 2 h;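 active = inhibition above about 30%, limit read from the data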
PMI act – activators of human PMI, primary screen, biochemical, fluorescence intensity, near-Km mannose 6-phosphate. Mannose-6-phosphate isomerase (Homo sapiens), P34949. purified human PMI, coupled resazurin fluorescence, 20 min; active compounds read high; 1 = vehicle control, 0 substrate-free wells. activation factor at 20 µM. 0.005% of 190,000 active. AID 1214, 2008;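 active = activation factor of 2 or more at 20 µM, relative to plate controls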
Diaph act CS – compounds boosting diaphorase resazurin reduction – biochemical, uHTS, resorufin fluorescence, counter-screen for diaphorase-coupled primary assays, primary screen; Diaphorase/resazurin coupled assay, 16 min; active compounds read high; 1 = vehicle wells, 0 = NADH-free wells; activation factor at 20 µM; 0.005% of 190,000 active;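 active = diaphorase activity raised at least twofold by the compound at 20 µM; inactive = activation factor below 2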
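Measured by – red resorufin fluorescence at 544/590 nm excitation/emission · Test system – Clostridium kluyveri diaphorase, purified enzyme · Incubation – reaction time 16 min, room temperature · Buffer or medium – 50 mM HEPES pH 7.4 with 4.542 mM MgCl2, 0.005% Tween 20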
A number is an active result; i = inactive; nt = not tested or not shown.

SMILES | DTT redox prof | Efa HMGR inh | PMI act hi M6P | NCF1 inh | PMI act | Diaph act CS
COC(=O)c1cc2c(C)c(C)c3ccccn3c-2c1C(=O)OC | i | i | i | i | i | i
CCOC(=O)c1nn(-c2ccccc2F)c(C)c1C(C)=O | i | 9.8 | i | i | i | i
CCOC(=O)C1=C(C)OC(N)=C(C#N)C1c1cc2cc(C)ccc2nc1N1CCCCC1 (stereo not given) | i | i | i | 49 | i | i
Cn1nc(-c2ccccc2)c(CSc2ccccc2)c1Cl | i | i | i | 139 | i | i
COc1cc(NC(=O)c2ccccc2-c2ccccc2)cc(OC)c1OC | i | i | i | i | i | i
O=C1C2=C(SCCS2)C(=O)N1CCCO | i | i | i | 72 | i | i
CCn1c(SCC(=O)c2ccc(O)c(O)c2)nnc1-c1ccccc1OC | i | i | i | 70 | i | i
Cc1ccc(C(NC(=O)N2CCOCC2)=C(Cl)Cl)cc1F | i | i | i | 42 | i | i
O=C(Cc1ccccc1)NC(NNc1ccccc1)(C(F)(F)F)C(F)(F)F | i | i | 2.5 | i | i | i
O=C(O)CCCCCn1c(SCC(=O)c2ccc(O)c(O)c2)nc2ccsc2c1=O | i | 13 | i | i | i | i
COCCC(=O)N1CCCC(C(=O)c2ccc3c4c(cccc24)CC3)C1 (stereo not given) | i | 11 | i | i | i | i
N#Cc1ccc(COn2nnc3ccccc32)cc1 | i | i | i | i | i | i
CC1=C(C(=O)OCc2ccccc2)C(/C=C/c2ccccc2)NC(=S)N1 (stereo not given) | i | 10 | i | i | i | i
Cc1ccc(NC(=S)N/C(=N/S(=O)(=O)c2ccccc2)c2ccccc2)cc1 | i | i | i | 164.1 | i | i
O=C1CC(N2CCc3ccccc32)C(=O)N1c1ccc(F)cc1 (stereo not given) | i | i | nt | i | nt | nt
CCOC(=O)C(C)On1c(-c2cccc(Cl)c2)nc2ccc([N+](=O)[O-])cc21 (stereo not given) | i | i | 2 | i | i | i
O=C(Oc1ccc(-c2cnc3ccccc3n2)cc1)c1cc([N+](=O)[O-])ccc1Cl | i | i | i | 35.5 | i | i
O=C(CNC(=O)C1CCCCC1)Nc1cc(Cl)ccc1Cl | i | i | i | i | i | i
COc1ccc(NC(=O)C2CCC(CNS(=O)(=O)c3cccs3)CC2)cc1 (stereo not given) | i | i | i | i | i | i
C=CCOC(=O)C1=C(C)NC(=S)NC1/C=C/c1ccccc1 (stereo not given) | i | i | i | i | i | i
COc1ccc(C(=O)NCC(=O)OCC(=O)N2CCc3ccccc32)cc1 | i | i | i | i | i | i
C=CCNC(=O)C1CC2Cn3c(nc4cc5ccccc5cc43)C2N1C (stereo not given) | nt | nt | nt | i | nt | nt
Cc1ccc2cc(C#N)c(SCc3nnc(-c4ccccc4[N+](=O)[O-])o3)nc2c1 | i | i | i | i | i | i
O=C(COC(=O)Cc1cccc(C(F)(F)F)c1)NCC1CCCO1 (stereo not given) | i | i | i | 65 | i | i
COC(=O)c1cc2n3ccccc3c(C)c(-c3ccccc3)c-2c1C(=O)OC | i | i | i | 53 | i | i
SMILES | DTT redox prof | Efa HMGR inh | PMI act hi M6P | NCF1 inh | PMI act | Diaph act CS
CC(On1c(-c2ccccc2)nc2ccc(Cl)cc21)C(=O)O (stereo not given) | i | i | i | i | i | i
Cc1nc2cc(NC(=O)Nc3ccc(Br)cc3)ccc2o1 | i | i | i | i | i | i
O=C(CSc1nnc2scc(-c3ccccc3)n12)Nc1nsc(-c2ccccc2)n1 | i | i | i | 45 | i | i
Cc1cccc(-n2c(SCC(=O)NCc3ccc4c(c3)OCO4)nc3ccccc3c2=O)c1 | i | i | i | i | i | i
CCc1ccccc1NNC(=O)c1snnc1C | nt | nt | nt | i | nt | nt
Cc1ccc(CNC(=O)CCc2nc(-c3cccs3)no2)cc1 | i | i | i | 200 | i | i
Cc1ccc(NC(=O)CSc2nnc(-c3cnccn3)n2-c2ccccc2)cc1 | i | i | i | i | i | i
CCOC(=O)N1CCN(CC(=O)c2ccc3c(c2)CCN3C(C)=O)CC1 | i | i | i | 49 | i | i
CCOC(=O)c1ccccc1NC(=O)COC(=O)c1ccc(C)c(S(=O)(=O)N2CCOCC2)c1 | i | i | i | 93 | i | i
COc1ccc(-n2c(O)c(/C=N/NS(=O)(=O)c3cccc([N+](=O)[O-])c3)c3ccccc3c2=O)cc1OC | i | i | 2.1 | i | i | i
Cn1cc(/C=C(\C#N)C(=O)Nc2cccc([N+](=O)[O-])c2)c2ccccc21 | i | i | i | 37 | i | i
COC(=O)[C@@]1(Cc2ccc(F)cc2)[C@H]2c3cc(C(=O)N4CCCC4)n(CCc4c[nH]c5ccc(OC)cc45)c3C[C@H]2CN1C(=O)c1ccccc1 | i | i | i | i | i | i
C#CCOCCOCCOCCNc1nc(N2CCN(C(=O)[C@H](CCCCN)n3cc([C@@H](N)CC(C)C)nn3)CC2)nc(N2CCN(C(=O)[C@H](Cc3cc4ccccc4[nH]3)n3cc([C@@H](N)Cc4ccc(O)cc4)nn3)CC2)n1 | i | i | i | nt | i | i
Cc1ccc(-c2csc3nnc(SCC(=O)Nc4nsc(-c5ccccc5)n4)n23)cc1 | i | i | i | i | i | i
CCOc1cc(/C=N/NC(=O)Nc2ccccc2)ccc1O | i | i | i | 75 | i | i
CC(=O)c1cnn(-c2c(Cl)cc(Cl)cc2Cl)c1C | nt | nt | nt | i | nt | nt
COC(=O)C1=NN(N=O)C2(CC(=O)N(c3cc(C)cc(C)c3)C2=O)C1 (stereo not given) | i | i | 2 | i | i | i
Cc1ccc(-n2[nH]c(C)c(/C=N/Nc3ccc([N+](=O)[O-])cc3[N+](=O)[O-])c2=O)cc1 | i | i | i | i | i | i
O=C1ON=C(c2ccccc2)/C1=C/c1ccc(-c2ccccc2[N+](=O)[O-])o1 | i | i | i | 141.7 | i | i
O=C(CSc1nnc(C2COc3ccccc3O2)o1)NC1CCCCC1 (stereo not given) | i | i | i | i | i | i
O=c1c(C(c2ccccc2)c2c(O)nc3n(c2=O)CCS3)c(O)nc2n1CCS2 | i | i | i | i | i | i
COc1ccc(C(=O)N/N=C(\Cc2ncc[nH]2)c2ccccc2)cc1 | i | i | i | i | i | i
N#C/C(=C\C1=C(N2CCOCC2)C(=C\c2ccc(Cl)cc2)/CC1)C(=O)Nc1ccccc1F | i | i | i | i | i | i
O=C(Cc1ccccc1)NNC(=O)Cc1ccccc1 | i | i | i | i | i | i
Cc1ccc(SCCC(=O)OCC(=O)NCC2CCCCC2)cc1 | i | i | i | i | i | i
